Activity calls are given as the source filed them. The rule behind the calls is not given here.
Assays:
[1] = test system: THP-1; assay: Effect on CYP1B1 protein expression in human THP1 cells at 10 uM after 24 hrs by proteome analysis relative to control; format: functional
Outline: (§1)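 PMA-differentiated THP-1 macrophages given 10 μM compound or DMSO for 24 h, then lysed in TRIzol. Proteins reduced with DTT, alkylated with iodoacetamide, digested with trypsin (1:50 w/w) for 16 h at 30 °C. Biological replicates pooled, analysed by LC-MS/MS on an Orbitrap Velos Pro with a 4 h gradient, FDR ≤0.05. Only unique peptides used; log2 peptide ratios averaged per protein and tested by one-sample t test versus vehicle.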

[2] = test system: THP-1; assay: Induction of 1% human plasma-mediated cholesterol efflux from [3H]-cholesterol labeled human THP1 cells at 10 uM preincubated for 24 hrs followed by 1% human plasma addition measured after 6 hrs by scintillation counting method; format: functional
Outline: (§2)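 Differentiated THP-1 macrophages loaded with [3H]-cholesterol for 24 h in the presence of compound, or pioglitazone 10 μM as positive control. Medium then replaced with serum-free RPMI containing compound, with or without acceptor (10 μg/mL apo A1 or 1% human plasma from fasted volunteers), for 6 h. Efflux % = extracellular/total cpm with acceptor minus without acceptor, ×100, by scintillation counting. Three independent experiments.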

[3] = test system: THP-1; assay: Effect on RAB4A protein expression in human THP1 cells at 10 uM after 24 hrs by proteome analysis relative to control; format: functional; outline: as §1
[4] = test system: THP-1; assay: Effect on NBEA protein expression in human THP1 cells at 10 uM after 24 hrs by proteome analysis relative to control; format: functional; outline: as §1
[5] = test system: THP-1; assay: Effect on SPCS1 protein expression in human THP1 cells at 10 uM after 24 hrs by proteome analysis relative to control; format: functional; outline: as §1
[6] = Upregulation of ABCG1 protein expression in human THP1 cells at 10 uM after 24 hrs by Western blot method; format: functional, cell-based; settings: THP-1
Outline: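 PMA-differentiated THP-1 macrophages (200 nM PMA, 72 h) exposed to 10 μM agent or DMSO vehicle for 24 h. Lysis in NP40 buffer with protease inhibitors, then Bradford protein assay. 20 μg protein run on SDS-PAGE, blotted to PVDF and probed with anti-ABCG1, β-actin as reference. ECL band densitometry from four independent experiments.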

[7] = test system: THP-1; assay: Effect on LAMP1 protein expression in human THP1 cells at 10 uM after 24 hrs by proteome analysis relative to control; format: functional; outline: as §1
[8] = test system: THP-1; assay: Effect on GOLGA5 protein expression in human THP1 cells at 10 uM after 24 hrs by proteome analysis relative to control; format: functional; outline: as §1
[9] = test system: THP-1; assay: Induction of apo-A1-mediated cholesterol efflux from [3H]-cholesterol labeled human THP1 cells preincubated for 24 hrs followed by apo A1 addition measured after 6 hrs by scintillation counting method; format: functional, cell-based; outline: as §2
[10] = test system: THP-1; assay: Effect on PTPRC protein expression in human THP1 cells at 10 uM after 24 hrs by proteome analysis relative to control; format: functional; outline: as §1
[11] = test system: THP-1; assay: Effect on CUL7 protein expression in human THP1 cells at 10 uM after 24 hrs by proteome analysis relative to control; format: functional; outline: as §1
[12] = test system: THP-1; assay: Effect on MYL12A protein expression in human THP1 cells at 10 uM after 24 hrs by proteome analysis relative to control; format: functional; outline: as §1
[13] = Cytotoxicity against human THP1 cells assessed as decrease in cell viability at 1 to 20 uM after 24 hrs by resazurin assay; format: toxicity, cell-based; settings: thp-1, 24 h
Outline: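 THP-1 cells kept in RPMI-1640 with 10% heat-inactivated FBS, penicillin/streptomycin and 2 mM L-glutamine, then differentiated to macrophages with 200 nM PMA for 72 h. Exposed to compound for 24 h. Viability read by resazurin conversion as fluorescence (ex 535 nm, em 580 nm). Digitonin 50 μg/mL served as cytotoxic control. Mean ± SD of four independent experiments; one-way ANOVA with Bonferroni test against DMSO.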

[14] = test system: THP-1; assay: Effect on DYNLL2 protein expression in human THP1 cells at 10 uM after 24 hrs by proteome analysis relative to control; format: functional; outline: as §1
[15] = test system: THP-1; assay: Effect on SDE2 protein expression in human THP1 cells at 10 uM after 24 hrs by proteome analysis relative to control; format: functional; outline: as §1
[16] = test system: THP-1; assay: Effect on TUSC2 protein expression in human THP1 cells at 10 uM after 24 hrs by proteome analysis relative to control; format: functional; outline: as §1
[17] = test system: THP-1; assay: Effect on MAN2A1 protein expression in human THP1 cells at 10 uM after 24 hrs by proteome analysis relative to control; format: functional; outline: as §1
[18] = test system: THP-1; assay: Effect on HIST1H2AB protein expression in human THP1 cells at 10 uM after 24 hrs by proteome analysis relative to control; format: functional; outline: as §1
[19] = test system: THP-1; assay: Effect on MGA protein expression in human THP1 cells at 10 uM after 24 hrs by proteome analysis relative to control; format: functional; outline: as §1
[20] = test system: THP-1; assay: Effect on DBI protein expression in human THP1 cells at 10 uM after 24 hrs by proteome analysis relative to control; format: functional; outline: as §1
[21] = test system: THP-1; assay: Effect on of ABCA1 protein expression in human THP1 cells at 10 uM after 24 hrs by proteome analysis relative to control; format: functional
[22] = test system: THP-1; assay: Effect on BHLHA15 protein expression in human THP1 cells at 10 uM after 24 hrs by proteome analysis relative to control; format: functional; outline: as §1
[23] = test system: THP-1; assay: Effect on ATP13A3 protein expression in human THP1 cells at 10 uM after 24 hrs by proteome analysis relative to control; format: functional; outline: as §1
[24] = test system: THP-1; assay: Effect on CPA3 protein expression in human THP1 cells at 10 uM after 24 hrs by proteome analysis relative to control; format: functional; outline: as §1
[25] = Upregulation of ABCG1 mRNA expression in human THP1 cells at 10 uM after 24 hrs by qPCR method relative to control; format: functional, cell-based; settings: THP-1
Outline: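 THP-1 macrophages treated for 24 h with 10 μM compound, 10 μM pioglitazone or DMSO. Total RNA extracted and converted to cDNA; ABCA1 or ABCG1 measured by SYBR Green qPCR and expressed relative to 18S. Mean ± SD of four independent experiments; one-way ANOVA with Bonferroni test against DMSO.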

C/C=C(/C)C(=O)OC[C@H]1[C@@H](Cc2ccc(OC)c(OC)c2)CO[C@@H]1c1ccc(OC)c(OC)c1
fold change (FC) [1]: 1.6
Activity [2]: Active
fold change (FC) [3]: 1.9
fold change (FC) [4]: 1.6
fold change (FC) [5]: 1.6
Activity [6]: Active
fold change (FC) [7]: 1.8
fold change (FC) [8]: 2.3
Activity [9]: Dose-dependent effect
fold change (FC) [10]: 1.7
fold change (FC) [11]: 0.6
fold change (FC) [12]: 2.2
Activity [13]: Non-Toxic
fold change (FC) [14]: 1.7
fold change (FC) [15]: 0.6
fold change (FC) [16]: 1.5
fold change (FC) [17]: 2
fold change (FC) [18]: 0.6
fold change (FC) [19]: 1.7
fold change (FC) [20]: 1.6
fold change (FC) [21]: 1.1
fold change (FC) [22]: 0.7
fold change (FC) [23]: 1.7
fold change (FC) [24]: 1.7
fold change (FC) [25]: 3.8

From ChEMBL document CHEMBL3861960, “Leoligin, the Major Lignan from Edelweiss (Leontopodium nivale subsp. alpinum), Promotes Cholesterol Efflux from THP-1 Macrophages” (J Nat Prod, 2016)
